PDI turbidity – inhibitors of human PDI, primary screen, biochemical, turbidity, single point, plate reader; PDI insulin aggregation turbidity, A650, 90 min; inhibition, % at 10 µM; hit rate 0.052% among 350,000;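 active = mean inhibition across replicates of 30% or more, whatever share of single replicates reach that level; inconclusive = mean inhibition below 30% while every single replicate reaches 30%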
CFTR F508del cor – F508del CFTR correction, initial screen, CFBE line, single point | CFBE cells, YFP halide quenching; stimulated with forskolin plus potentiator P3; % fluorescence drop versus neutral controls | activity (quench increase), % at 7.58 µM | hit rate 0.36% among 350,000;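 active = mean added fluorescence quench of at least 8% versus neutral control, with both replicates also reaching 8%; inconclusive = only one of the mean or replicate conditions met; inactive = mean below 8% and not both replicates reaching 8%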;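 also: cells transiently co-express mutant CFTR-F508del with the halide-sensitive YFP; corrector assay measuring rescue of mutant channel to the surface after 24 h compound exposure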
DENV2 CPE – inhibitors of DENV2 cytopathic effect, primary screen, cell-based, plate reader, single concentration; DENV2-infected cells, cytopathic effect rescue; CPE inhibition, % at 9.99 µM; hit rate 1.7% among 350,000; in the data active = CPE inhibition above about 20%, passing the limit was not always enough; inconclusive = no clear call, values can overlap the other calls; tested in BHK-21 cells;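 also: 0% = median of neutral control wells and 100% = median of positive control wells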
ERp5 inh – inhibitors of ERp5-driven insulin aggregation, primary screen, biochemical, turbidity, absorbance 650 nm, single point; Protein disulfide-isomerase A6 (Homo sapiens), Q15084; 90 min; inhibition, % at 9.99 µM; hit rate 0.05% among 350,000; AID 651711, 2012;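 active = mean replicate inhibition above about 25%, with every replicate also reaching it, limit read from the data, passing the limit was not always enough; inconclusive = only one of those two criteria met; inactive = neither criterion met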
Target sequence (Q15084 whole entry, looked up): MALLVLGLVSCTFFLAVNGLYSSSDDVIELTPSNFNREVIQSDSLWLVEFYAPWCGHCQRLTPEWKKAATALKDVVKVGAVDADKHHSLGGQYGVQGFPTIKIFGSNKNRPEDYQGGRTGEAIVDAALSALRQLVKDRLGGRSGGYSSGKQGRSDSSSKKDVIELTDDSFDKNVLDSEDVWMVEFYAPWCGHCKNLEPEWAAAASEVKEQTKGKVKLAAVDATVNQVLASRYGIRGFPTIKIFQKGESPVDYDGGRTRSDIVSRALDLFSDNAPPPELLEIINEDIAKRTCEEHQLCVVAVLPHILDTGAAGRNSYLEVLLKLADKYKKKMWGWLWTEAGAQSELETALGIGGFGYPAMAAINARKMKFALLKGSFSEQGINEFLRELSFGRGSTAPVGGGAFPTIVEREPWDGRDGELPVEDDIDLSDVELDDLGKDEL
Cneo AK release – Cryptococcus neoformans cell lysis inducers, primary screen, AK release luminescence, single concentration; C. neoformans lysis, adenylate kinase release luminescence, 4 h; normalised: neutral wells 0, clomiphene wells 100; lysis activity, % at 15 µM; hit rate 0.2% among 360,000; AID 651654, 2012;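 active = mean lysis activity across replicates of at least 80%, whatever share of replicates individually reach that level; inactive = mean lysis activity below 80%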
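Material: C. neoformans cells; Schedule: 4 h static compound exposure, 37 °C, read 1 h post-reagent; Measured by: adenylate kinase release luminescence; Read-out: signal increase indicating cell lysis; Controls: Clomiphene as positive lysis control.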
Statin myotox sup – suppressors of statin myotoxicity in C2C12 myotubes, primary screen, cell-based, single point, plate reader. hit rate 0.78% among 330,000. AID 602340, 2012. rescue of ATP level, % at 7.49 µM. C2C12 myotubes + simvastatin, ATP luminescence, 48 h; scaled: DMSO 0, geranylgeraniol control 100;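 active = mean ATP rescue above about 67%, or every replicate alone reaching that limit, limit read from the data, passing the limit was not always enough; inconclusive = no clear call, values can overlap the other calls; inactive = mean under the limit and some replicate under it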;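 also: myotubes were challenged with 10 µM simvastatin during compound exposure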
* = called active by the depositor; ? = inconclusive; . = no result given; ! = a repeat was not active. Hits are enriched below; roughly 2.3% of the tested compounds scored in any of these assays.

SMILES | PDI turbidity | CFTR F508del cor | DENV2 CPE | ERp5 inh | Cneo AK release | Statin myotox sup
C/C(=N\NC(=O)c1cc(-c2cccs2)nc2ccccc12)c1ccccn1 | -3 | 12* | -1 | 2 | -3 | -29
COc1ccc(-c2ccc([C@H]3[C@@H](CO)N4CCCCN(S(=O)(=O)c5cccs5)C[C@@H]34)cc2)cc1 | . | 4 | 22* | 1 | 0 | .
CCOCCCNC(=O)CCc1nnc2n(CCC(C)C)c(=O)c3ccccc3n12 | -2 | 1 | 8 | 1 | -1 | -2
CCC(=O)Nc1ccc2c(c1)OC[C@H](C)N(Cc1ccncc1)C[C@@H](C)[C@H](OC)CN(C)C2=O | . | -2 | 4 | -6 | . | .
CCCCCCc1ccc(N2C[C@H](CCCCC)[C@@H](CC(=O)NCc3ccc(OC)cc3)C2=O)cc1 | 17 | 3 | 95* | -1 | -1 | 40
Cc1ccc(S(=O)(=O)Nc2ccc3c(c2)CC(=O)N([C@@H](C)CO)C[C@H](C)[C@H](CN(C)Cc2ccc(Cl)c(Cl)c2)O3)cc1 | . | 8 | -12 | 3 | 0 | 12
C[C@H]1CN([C@@H](C)CO)C(=O)Cc2cc(NS(=O)(=O)c3ccc(F)cc3)ccc2O[C@H]1CN(C)Cc1ccc(Cl)c(Cl)c1 | . | 4 | . | . | . | 18
Cc1cccc(OCC(=O)Nc2ccccc2C(=O)N2CCOCC2)c1 | -6 | . | . | . | -1 | .
O=C(Nc1ccccc1)C1=C[C@H](C2CCCCC2)C[C@H](OCc2ccc(CO)cc2)O1 | -3 | 5 | -1 | -1 | 54 | 1
N#C[C@H]1[C@@H](c2ccccc2-c2ccc(F)cc2)[C@@H](CO)N1c1ncc(-c2ccccc2)s1 | . | 2 | 23* | -4 | . | .
C[C@H]1CN([C@@H](C)CO)C(=O)c2c(c3ccccc3n2C)-c2ccccc2CO[C@@H]1CN(C)S(=O)(=O)c1ccc(Cl)cc1 | . | -10 | 14 | 9 | -3 | .
Cc1ccc(S(=O)(=O)c2ccc(Oc3cccc(C)c3)cc2)cc1 | 32* | . | . | . | -3 | .
CCn1cc(C(=O)NCc2cccc(F)c2)c(=O)c2cc(F)c(N3CCN(C(=O)c4ccco4)CC3)cc21 | -6 | . | . | . | -5 | 79*
CCOc1ccc(-c2nc3n(c(=O)c2C#N)CCCS3)cc1 | 18 | . | . | . | 6 | 103*
Cc1ccc(-c2cnc3c(c2)C(=O)N([C@H](C)CO)C[C@H](C)[C@@H](CN(C)C(=O)c2cccnc2)O3)cc1 | . | 0 | -6 | 7 | 2 | 0
O=C(C[C@H]1CC[C@@H]2[C@H](COC[C@H](O)CN2C(=O)c2cc(Cl)cc(Cl)c2)O1)N1CCc2ccccc2C1 | . | -2 | 2 | -4 | -1 | 12
Cc1nc(CCNC(=O)CC2C(=O)NCCN2CC(C)C)nc2c1CCC2 (stereo not drawn) | 2 | -2 | 44* | 5 | 4 | 6
COc1ccc(S(=O)(=O)N2CCC(C(=O)NCCC(=O)NCc3cccnc3)CC2)cc1 | -6 | -3 | 75* | 0 | -2 | 5
CO[C@@H]1CN(C)C(=O)c2cc(NC(=O)c3ccccc3F)ccc2OC[C@@H](C)N(C(C)=O)C[C@H]1C | . | -1 | -1 | 3 | 49 | 2
C[C@@H]1CN([C@H](C)CO)C(=O)c2cc(NC(=O)Nc3ccc(C(F)(F)F)cc3)ccc2O[C@@H]1CN(C)S(=O)(=O)c1ccc(F)cc1 | . | -1 | -3 | 29* | 2 | -66
CC(C)c1cn(CC[C@@H]2CC[C@H](NC(=O)C3CCOCC3)[C@H](CO)O2)nn1 | . | 1 | 31* | -3 | . | .
COc1cc(/C=C2\SC(=S)N(NC(=O)c3ccc(O)c(OC)c3)C2=O)ccc1O | 2 | -1 | 12 | 1 | -4 | 102*
Cc1cc(-c2ccccc2)nc(N(C)NC(=O)c2cccc(C(F)(F)F)c2)c1S(C)(=O)=O | 9 | . | . | . | 8 | 19
COc1ccc(C(=O)NCCOc2cccc(Oc3ccccc3)c2)cc1OC | -2 | -1 | 48* | 2 | 1 | 14
C[C@@H]1CCCCO[C@@H](CN(C)S(=O)(=O)c2ccc(Cl)cc2)[C@H](C)CN([C@H](C)CO)C(=O)c2cc(NC(=O)Nc3ccccc3)ccc2O1 | . | 1 | 4 | -1 | -1 | .
SMILES | PDI turbidity | CFTR F508del cor | DENV2 CPE | ERp5 inh | Cneo AK release | Statin myotox sup
Nn1c(SCC(=O)N2CCN(S(=O)(=O)c3ccccc3)CC2)nnc1-c1cccs1 | 14 | . | . | . | -1 | 126*
Oc1c(N=Nc2nn[nH]n2)ccc2ccccc12 | . | 0 | 69* | 7 | . | .
CC(=O)N1[C@@H]2Cn3c(ccc(C4=CCCCC4)c3=O)[C@H]1[C@@H](C(=O)N[C@@H](C)c1ccccc1)[C@@H]2CO | . | . | -3 | -2 | -4 | -16
O=S(=O)(Nc1cccc2cccnc12)c1ccc(S(=O)(=O)N2CCCC2)cc1 | 0 | . | . | . | -1 | 70*
C[C@H](CO)N1C[C@H](C)[C@@H](CN(C)S(=O)(=O)c2ccccc2F)Oc2ncc(C#Cc3ccncc3)cc2C1=O | . | 0 | -16 | -3 | -2 | 52
O=C(CC1NCCNC1=O)Nc1ccccc1 (stereo not drawn) | -3 | 0 | 5 | 2 | . | .
CCCCn1nc(NC(=O)CC)c2cc3cc(OC)ccc3nc21 | 2 | 9.6* | 3 | 1 | 0 | 3
O=C(C[C@H]1CC[C@@H]2NC[C@H](O)COC[C@H]2O1)NCCc1ccccc1 | . | -3 | 25* | 3 | 1 | -13
COc1ccc([N+](=O)[O-])cc1NC(=O)/C=C/C(=O)O | 1 | . | 66* | 1 | 9 | .
O=C1Cc2ccccc2Sc2ccccc21 | 0 | . | . | . | 4 | -1
CC(=O)N(C)C[C@H]1[C@H](c2ccc(-c3ccccc3F)cc2)[C@@H](CO)N1C(C)=O | . | 0 | 32* | -9 | 40 | -4
COc1cccc(S(=O)(=O)N(C)C[C@H]2OCc3cnnn3CCCC(=O)N([C@H](C)CO)C[C@H]2C)c1 | 1 | 2 | ? | 3 | 103*! | 13
CCCN1C[C@H](C)[C@H](OC)CN(C)C(=O)c2cc(NC(=O)c3cccc(OC)c3)ccc2OC[C@@H]1C | . | 1 | . | . | . | -4
C=CCNC(=O)[C@@H]1[C@H]2C(=O)O[C@H](c3ccccc3)[C@H](c3ccccc3)N2[C@H](c2ccc(O)cc2)[C@@]12C(=O)Nc1ccc(C#CCC(C(=O)OC)C(=O)OC)cc12 | . | -1 | 32* | 1 | 3 | .
COc1ccc(NC(=O)N(C)C[C@@H]2Oc3c(NC(=O)Nc4ccccc4)cccc3C(=O)N([C@@H](C)CO)C[C@@H]2C)cc1 | . | 0 | 0 | 2 | -5 | 4
COCC(=O)Nc1ccc2c(c1)OC[C@H](C)N(CC1CCCCC1)C[C@H](C)[C@@H](OC)CN(C)C2=O | . | -2 | 7 | 2 | 1 | -2

Source: PubChem BioAssay (Broad Institute)
